Laboratory results reported in the RNAGym collection of RNA variant scans (doi:10.1126/science.aae0568).
Variants at the floor of the assay were thinned out.

B1: tRNA (parent)
chain: GUUCCGUUGGCGUAAUGGUAACGCGUCUCCCUCCUAAGGAGAAGACUGCGGGUUCGAGUCCCGUACGGAACG

Variants of: B1
Assay: yeast fitness relative to wild type (ratio to wild type); higher = fitter; tRNA-Arg(CCU), competitive growth, 37 C, YPD
Method in brief: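 A pool of Saccharomyces cerevisiae strains, each with a tRNA-Arg(CCU) gene variant at the native genomic locus, was competed in YPD at 37°C for 24 hours across six parallel replicates. The variants had been chemically synthesised at a 3% per-site mutation rate over 69 sites, and gene amplicons before and after competition were read by 100-nucleotide paired-end sequencing. Darwinian fitness relative to wild type rested on changes in genotype frequencies. Genotypes required ≥ 100 starting reads, and estimates < 0.5 were set to 0.5.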

Row | Variant | yeast fitness
1 | G52A C62U G63A | ≤ 0.5
2 | G52A C66A | 0.649
3 | G52A C66U | 0.706
4 | G52A G56C A65U | ≤ 0.5
5 | G52A G56U A70U | ≤ 0.5
6 | G52A G58A | 0.69
7 | G52A G58A A65G | 0.684
8 | G52A G58C A70G | ≤ 0.5
9 | G52A G63A G67A | 0.553
10 | G52A G67C | 0.796
11 | G52A G67U | 0.619
12 | G52A G68C | 0.744
13 | G52A G68U | 0.653
14 | G52A U53A C66U | ≤ 0.5
15 | G52A U54C | 0.589
16 | G52A U59A | 0.666
17 | G52A U59A A69C | 0.571
18 | G52A U59A A69C A70C | 0.609
19 | G52A U64C | 0.789
20 | G52C | 0.635
21 | G52C A57C G63C | 0.519
22 | G52C A57U | 0.514
23 | G52C A65C | 0.907
24 | G52C A65C A70G | 0.515

Row | Variant | yeast fitness
25 | G52C A65G | 0.613
26 | G52C A65U | 0.614
27 | G52C A69C | 0.687
28 | G52C A69U A70U | ≤ 0.5
29 | G52C A70U | 0.804
30 | G52C C55A | ≤ 0.5
31 | G52C C55G | 0.843
32 | G52C C60A | 0.641
33 | G52C C60U | 0.533
34 | G52C C61G | ≤ 0.5
35 | G52C C62A | 0.596
36 | G52C C62G | 0.646
37 | G52C C66U | 0.547
38 | G52C G56A C62U | 0.653
39 | G52C G63A | 0.642
40 | G52C G63A A69G | ≤ 0.5
41 | G52C G67C | 0.555
42 | G52C G68C | 0.639
43 | G52C U53C G67C | ≤ 0.5
44 | G52C U54C | 0.608
45 | G52C U64A | 0.573
46 | G52U | 0.785
47 | U53A | 0.653
48 | U53A A57G | 0.556

Row | Variant | yeast fitness
49 | U53A A57U A65U | 0.725
50 | U53A A65G | 0.571
51 | U53A A65U | 0.601
52 | U53A A70G | 0.594
53 | U53A C55A | 0.756
54 | U53A C61A | 0.509
55 | U53A C61G | ≤ 0.5
56 | U53A C61U U64A | ≤ 0.5
57 | U53A C62U | 0.827
58 | U53A C66A | ≤ 0.5
59 | U53A G56A | 0.636
60 | U53A G56C C60A A70G | 0.58
61 | U53A G58U C61U C62A | ≤ 0.5
62 | U53A G63A | 0.618
63 | U53A G67C | 0.664
64 | U53A G67U G68A | ≤ 0.5
65 | U53A G68A | 0.574
66 | U53C | 0.875
67 | U53C A57C C66U | ≤ 0.5
68 | U53C A57G C66U | ≤ 0.5
69 | U53C A57U U59A C66U | 0.535
70 | U53C A65C | 0.878
71 | U53C A65U | 0.788
72 | U53C A65U C66U | ≤ 0.5

Row | Variant | yeast fitness
73 | U53C A69U | 0.997
74 | U53C C60U | 0.638
75 | U53C C60U A69C | 0.57
76 | U53C C61G G67A A69C | 0.552
77 | U53C G58A | 1.02
78 | U53C U59A | 0.731
79 | U53G | 0.629
80 | U53G A57C | ≤ 0.5
81 | U53G A57U | 0.626
82 | U53G C66A | ≤ 0.5
83 | U53G G56C C60A | ≤ 0.5
84 | U53G G58C | 0.716
85 | U53G G63C A69C | ≤ 0.5
86 | U53G U64C | 0.669
87 | U54A | 0.659
88 | U54A A65C | 0.724
89 | U54A A65U C66U | ≤ 0.5
90 | U54A A69C | 0.658
91 | U54A A70G | 0.702
92 | U54A A70U | 0.768
93 | U54A C55A C66G A70C | ≤ 0.5
94 | U54A C55G A65C | 0.627
95 | U54A C55U | 0.615
96 | U54A C60G C66U | ≤ 0.5

Row | Variant | yeast fitness
97 | U54A C61G A69C | 0.57
98 | U54A C61U | 0.715
99 | U54A C62U | 0.59
100 | U54A C62U A65G G68A | ≤ 0.5
101 | U54A C66A | 0.528
102 | U54A C66U | 0.729
103 | U54A G56C | 0.691
104 | U54A G67A | 0.656
105 | U54A G67C G68A | ≤ 0.5
106 | U54A U59C | 0.613
107 | U54A U59C U64C | ≤ 0.5
108 | U54A U64C | 0.683
109 | U54C | 0.806
110 | U54C A57C | 0.619
111 | U54C A57G | 0.919
112 | U54C A57G C60G | 0.787
113 | U54C A57U C60A G68C | ≤ 0.5
114 | U54C A65C | 0.862
115 | U54C A65G | 0.97
116 | U54C A69C | 0.965
117 | U54C A69G A70G | 0.566
118 | U54C A69U | 0.986
119 | U54C C55G | 0.654
120 | U54C C55G A57U C62U | ≤ 0.5

Row | Variant | yeast fitness
121 | U54C C60U | 0.546
122 | U54C C61A | 0.776
123 | U54C C61G | 0.713
124 | U54C C61U | 0.868
125 | U54C C62A | 0.595
126 | U54C C62U G68C | ≤ 0.5
127 | U54C C66A | 0.595
128 | U54C G56A C62A | ≤ 0.5
129 | U54C G56C | 0.593
130 | U54C G56C G58A | 0.55
131 | U54C G63A | 0.701
132 | U54C G67U | 0.798
133 | U54C U59A | 0.82
134 | U54C U59C | 0.714
135 | U54C U64A A69U | 0.698
136 | U54G | 0.641
137 | U54G A65G G68U A70C | ≤ 0.5
138 | U54G A65U | ≤ 0.5
139 | U54G A65U G67A | 0.545
140 | U54G C60U | ≤ 0.5
141 | U54G C61A | ≤ 0.5
142 | U54G C61G | ≤ 0.5
143 | U54G C61G A65U | 0.596
144 | U54G C61G C62U A65U | ≤ 0.5

Row | Variant | yeast fitness
145 | U54G C62G | 0.559
146 | U54G C66A | 0.549
147 | U54G C66U | 0.653
148 | C55A | 0.656
149 | C55A A57C | 0.597
150 | C55A A57C G68C | 0.5
151 | C55A A57C U64C A65U | 0.527
152 | C55A A57G | 0.671
153 | C55A A57U | 0.694
154 | C55A A57U C66U | 0.574
155 | C55A A65C G68A | ≤ 0.5
156 | C55A A69U | 0.694
157 | C55A A70C | 0.807
158 | C55A C60A | 0.624
159 | C55A C60U | 0.525
160 | C55A C61G | ≤ 0.5
161 | C55A C62G A69C | ≤ 0.5
162 | C55A C62U | 0.685
163 | C55A C62U C66U | 0.517
164 | C55A C66A | 0.541
165 | C55A G56C | 0.522
166 | C55A G56C G67C | 0.574
167 | C55A G58C C66G | 0.623
